Tests used:
[1] = target: T1, Lysophosphatidic acid receptor 2 (Homo sapiens, UniProt Q9HBW0); assay: Antagonist activity at LPA2 expressed in RH7777 cells with Gi4-protein and aequorin by calcium mobilization assay; type: functional, cell-based
In short: (§1)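 Rat hepatoma RH7777 cells transiently transfected with aequorin, chimeric Gi4-protein and the LPA receptor subtype (LPA1, LPA2 or LPA3). Inhibition of LPA-induced receptor activation read as Ca2+ flux by flash luminescence in 384-well format; IC50 in μM, n = 2.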

[2] = target: T1, Lysophosphatidic acid receptor 2; assay: Antagonist activity at LPA2 assessed as inhibition of LPA-induced Ca2+ flux; type: functional; in short: as §1
[3] = target: Lysophosphatidic acid receptor 1 (Homo sapiens, UniProt Q92633); assay: Antagonist activity at LPA1 expressed in RH7777 cells with Gi4-protein and aequorin by calcium mobilization assay; type: functional, cell-based; in short: as §1
[4] = target: T2, Lysophosphatidic acid receptor 3 (Homo sapiens, UniProt Q9UBY5); assay: Antagonist activity at LPA3 expressed in RH7777 cells with Gi4-protein and aequorin by calcium mobilization assay; type: functional, cell-based; in short: as §1
T2 sequence (Q9UBY5 whole entry): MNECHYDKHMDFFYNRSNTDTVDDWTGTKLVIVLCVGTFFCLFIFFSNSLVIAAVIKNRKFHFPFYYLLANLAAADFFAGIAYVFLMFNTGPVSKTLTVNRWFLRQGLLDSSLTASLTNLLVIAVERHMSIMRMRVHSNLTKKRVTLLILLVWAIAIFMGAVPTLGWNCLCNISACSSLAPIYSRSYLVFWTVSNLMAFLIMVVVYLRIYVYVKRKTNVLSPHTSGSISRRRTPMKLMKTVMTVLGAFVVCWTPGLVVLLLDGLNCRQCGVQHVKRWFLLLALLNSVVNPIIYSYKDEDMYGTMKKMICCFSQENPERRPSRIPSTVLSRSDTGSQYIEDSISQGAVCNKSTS

[5] = target: T1, Lysophosphatidic acid receptor 2; assay: Inhibition of LPA2-mediated Erk activation in human HCT116 assessed as inhibition of LPA-induced erk phosphorylation
In short: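 HCT-116 cells at 90% confluence serum-starved 2 h, preincubated with compound at various concentrations 1 h at 37 °C, then stimulated with LPA 3 μM (HGF 30 ng/ml as counter-stimulus) for 12 min at 37 °C. Cells fixed, permeabilized, blocked 2 h; in-cell Western detection of p-Erk and total Erk simultaneously, p-Erk normalized to total Erk per well.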

HCT-116 = assay: Inhibition of LPA-induced proliferation of human HCT116 cells after 24 hrs; type: functional, cell-based
In short: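 HCT-116 cells at 5000 cells/well in serum-free DMEM with 0.11% BSA. Test compound added at various concentrations, then LPA at a final 3 μM (HGF at a final 30 ng/ml as comparison stimulus). After 24 h incubation, viable cells measured by CellTiter-Glo luminescence.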

Lysophosphatidic acid receptor 1, sequence (Q92633 whole entry): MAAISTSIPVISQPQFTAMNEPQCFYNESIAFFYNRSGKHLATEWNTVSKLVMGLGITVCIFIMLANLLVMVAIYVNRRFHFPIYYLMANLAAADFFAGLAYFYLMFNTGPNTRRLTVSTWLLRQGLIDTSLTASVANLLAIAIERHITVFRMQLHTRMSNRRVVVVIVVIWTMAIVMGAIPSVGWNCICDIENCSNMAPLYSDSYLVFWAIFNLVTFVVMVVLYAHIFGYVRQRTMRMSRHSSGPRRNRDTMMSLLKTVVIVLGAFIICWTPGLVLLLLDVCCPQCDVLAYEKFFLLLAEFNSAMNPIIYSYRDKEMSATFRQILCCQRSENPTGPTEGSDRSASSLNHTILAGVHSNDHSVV
T1 sequence (Q9HBW0 whole entry): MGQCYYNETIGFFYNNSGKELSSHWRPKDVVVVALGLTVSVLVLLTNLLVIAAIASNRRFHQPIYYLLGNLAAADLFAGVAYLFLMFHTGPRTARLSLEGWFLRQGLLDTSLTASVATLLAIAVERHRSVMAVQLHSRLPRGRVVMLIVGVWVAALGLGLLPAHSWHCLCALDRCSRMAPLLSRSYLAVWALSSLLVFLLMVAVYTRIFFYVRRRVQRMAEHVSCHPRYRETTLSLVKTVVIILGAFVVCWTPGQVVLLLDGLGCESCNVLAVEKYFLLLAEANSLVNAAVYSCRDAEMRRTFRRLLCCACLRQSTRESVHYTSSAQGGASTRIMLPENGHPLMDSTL

SMILES	IC50 [1] [µM]	further results
CCCCS(=O)(=O)N1CCN(C[C@H](C)Nc2ncnc3c(C)csc23)CC1	6.61	–
COc1ccccc1N1CCN(C[C@H](C)Nc2nc(C(F)(F)F)nc3ccccc23)CC1	1.3	–
COc1ccccc1N1CCN(C[C@H](C)Nc2nc(C3CC3)nc3ccccc23)CC1	3.2	–
COc1ccccc1N1CCN(CCNc2nc(C(F)(F)F)nc3ccccc23)CC1	> 30	–
Cc1csc2c(N[C@@H](C)CN3CCN(S(=O)(=O)Cc4ccccc4)CC3)ncnc12	1.86	–
Cc1ccc(S(=O)(=O)N2CCN(C[C@H](C)Nc3ncnc4c(C)csc34)CC2)cc1	0.17	–
CC[C@@H](CN1CCN(c2ccccc2OC)CC1)Nc1nc(C(F)(F)F)nc2ccccc12	> 30	–
Cc1ccccc1N1CCN(C[C@H](C)Nc2nc(C(F)(F)F)nc3ccccc23)CC1	0.73	–
CC(CN1CCN(c2ccc(F)cc2)CC1)Nc1nc(C2CC2)nc2ccccc12 (stereo not drawn)	–	IC50 [2]: 1.7 µM
COc1ccccc1N1CCN(C[C@@H](C)Nc2nc(C(F)(F)F)nc3ccccc23)CC1	> 30	–
Cc1csc2c(N[C@@H](C)CN3CCN(S(=O)(=O)c4cccc(Cl)c4)CC3)ncnc12	0.035	–
Cc1ccccc1S(=O)(=O)N1CCN(C[C@H](C)Nc2ncnc3c(C)csc23)CC1	0.73	–
COc1ccccc1N1CCN(CC(C)(C)Nc2nc(C(F)(F)F)nc3ccccc23)CC1	> 30	–
Cc1ccccc1N1CCN(C[C@H](C)Nc2ncnc3c(C)csc23)CC1	0.26	IC50 [3]: > 50 µM; IC50 [4]: > 50 µM
COc1cc(OC)cc(C(=O)N(CCCc2ccccc2)Cc2ccc(Oc3ccccc3C(=O)O)cc2)c1	> 50	IC50 [3]: > 50 µM; IC50 [4]: 0.04 µM
Cc1noc(-c2ccccc2)c1NC(=O)OC(C)c1ccccc1 (stereo not drawn)	> 50	IC50 [3]: 0.05 µM; IC50 [4]: 12 µM
Cc1cccc(S(=O)(=O)N2CCN(C[C@H](C)Nc3ncnc4c(C)csc34)CC2)c1	0.31	–
Cc1csc2c(N[C@@H](C)CN3CCN(S(=O)(=O)c4ccc(Cl)c(Cl)c4)CC3)ncnc12	0.017	IC50 [3]: > 50 µM; Activity [5]: Dose-dependent effect; Activity (HCT-116): Dose-dependent effect; IC50 [4]: > 50 µM
